Drawing on ChEMBL document CHEMBL1140872, “Discovery of a potent and selective inhibitor for human carbonyl reductase 1 from propionate scanning applied to the macrolide zearalenone” (Bioorg Med Chem, 2009), this text covers Tm for seven compounds.

Assay [1] has as its target Serine/threonine-protein kinase pim-2 (Homo sapiens) (UniProt Q9P1W9). Nature of the assay: Binding affinity to human recombinant PIM2 expressed in Escherichia coli assessed as thermal shift by differential scanning fluorimetry. In short, it runs like this: (§1)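 Thermal-shift (DSF) binding assay with purified recombinant catalytic domains or proteins carrying an N- or C-terminal His6 tag or GST fusion. Purity was >95% by SDS/PAGE and identity was confirmed by MS. Protein was at 2 µM final in 10 mM HEPES pH 7.5 and 150 mM NaCl. Tm shift is reported, with 2 °C as the threshold for binding.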
Background: In DSF a fluorescence change marks the thermal transition of the protein.

Assay [2] has as its target Mitogen-activated protein kinase 6 (Homo sapiens) (UniProt Q16659). Kind of assay: Binding affinity to human recombinant MAPK6 expressed in Escherichia coli assessed as thermal shift by differential scanning fluorimetry. A digest of the protocol:
as §1

Assay [3] addresses Serine/threonine-protein kinase PAK 6 (Homo sapiens) (UniProt Q9NQU5). Nature of the assay: Binding affinity to human recombinant PAK6 expressed in Escherichia coli assessed as thermal shift by differential scanning fluorimetry. A digest of the protocol: as §1
The target in assay [4] is T1, Carbonyl reductase [NADPH] 1 (Homo sapiens) (UniProt P16152).
T1 sequence (whole entry): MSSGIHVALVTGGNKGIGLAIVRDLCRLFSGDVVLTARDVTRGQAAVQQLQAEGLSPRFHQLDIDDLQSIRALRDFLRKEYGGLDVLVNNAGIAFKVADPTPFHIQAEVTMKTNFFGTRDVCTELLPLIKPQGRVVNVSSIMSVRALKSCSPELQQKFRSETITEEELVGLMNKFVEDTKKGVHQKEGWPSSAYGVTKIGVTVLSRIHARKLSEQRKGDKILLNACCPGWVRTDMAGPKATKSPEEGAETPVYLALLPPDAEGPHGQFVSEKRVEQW
Kind of assay: Binding affinity to human recombinant carbonyl reductase 1 expressed in Escherichia coli assessed as thermal shift by differential scanning fluorimetry in absence of cofactor. A digest of the protocol: as §1

Assay [5] addresses T2, Carbonyl reductase [NADPH] 3 (Homo sapiens) (UniProt O75828).
T2 sequence (whole entry): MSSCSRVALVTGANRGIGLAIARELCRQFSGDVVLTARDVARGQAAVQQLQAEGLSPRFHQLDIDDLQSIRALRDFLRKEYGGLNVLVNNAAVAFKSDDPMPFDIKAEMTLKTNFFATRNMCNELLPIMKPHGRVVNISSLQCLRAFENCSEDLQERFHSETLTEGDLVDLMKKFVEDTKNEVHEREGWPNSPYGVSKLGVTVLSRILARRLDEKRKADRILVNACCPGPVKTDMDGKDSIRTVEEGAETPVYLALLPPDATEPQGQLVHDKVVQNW
Nature of the assay: Binding affinity to human recombinant carbonyl reductase 3 expressed in Escherichia coli assessed as thermal shift by differential scanning fluorimetry in absence of cofactor. A digest of the protocol:
as §1

The target of assay [6] is T3, Mitogen-activated protein kinase kinase kinase 5 (Homo sapiens) (UniProt Q99683).
T3 sequence (whole entry): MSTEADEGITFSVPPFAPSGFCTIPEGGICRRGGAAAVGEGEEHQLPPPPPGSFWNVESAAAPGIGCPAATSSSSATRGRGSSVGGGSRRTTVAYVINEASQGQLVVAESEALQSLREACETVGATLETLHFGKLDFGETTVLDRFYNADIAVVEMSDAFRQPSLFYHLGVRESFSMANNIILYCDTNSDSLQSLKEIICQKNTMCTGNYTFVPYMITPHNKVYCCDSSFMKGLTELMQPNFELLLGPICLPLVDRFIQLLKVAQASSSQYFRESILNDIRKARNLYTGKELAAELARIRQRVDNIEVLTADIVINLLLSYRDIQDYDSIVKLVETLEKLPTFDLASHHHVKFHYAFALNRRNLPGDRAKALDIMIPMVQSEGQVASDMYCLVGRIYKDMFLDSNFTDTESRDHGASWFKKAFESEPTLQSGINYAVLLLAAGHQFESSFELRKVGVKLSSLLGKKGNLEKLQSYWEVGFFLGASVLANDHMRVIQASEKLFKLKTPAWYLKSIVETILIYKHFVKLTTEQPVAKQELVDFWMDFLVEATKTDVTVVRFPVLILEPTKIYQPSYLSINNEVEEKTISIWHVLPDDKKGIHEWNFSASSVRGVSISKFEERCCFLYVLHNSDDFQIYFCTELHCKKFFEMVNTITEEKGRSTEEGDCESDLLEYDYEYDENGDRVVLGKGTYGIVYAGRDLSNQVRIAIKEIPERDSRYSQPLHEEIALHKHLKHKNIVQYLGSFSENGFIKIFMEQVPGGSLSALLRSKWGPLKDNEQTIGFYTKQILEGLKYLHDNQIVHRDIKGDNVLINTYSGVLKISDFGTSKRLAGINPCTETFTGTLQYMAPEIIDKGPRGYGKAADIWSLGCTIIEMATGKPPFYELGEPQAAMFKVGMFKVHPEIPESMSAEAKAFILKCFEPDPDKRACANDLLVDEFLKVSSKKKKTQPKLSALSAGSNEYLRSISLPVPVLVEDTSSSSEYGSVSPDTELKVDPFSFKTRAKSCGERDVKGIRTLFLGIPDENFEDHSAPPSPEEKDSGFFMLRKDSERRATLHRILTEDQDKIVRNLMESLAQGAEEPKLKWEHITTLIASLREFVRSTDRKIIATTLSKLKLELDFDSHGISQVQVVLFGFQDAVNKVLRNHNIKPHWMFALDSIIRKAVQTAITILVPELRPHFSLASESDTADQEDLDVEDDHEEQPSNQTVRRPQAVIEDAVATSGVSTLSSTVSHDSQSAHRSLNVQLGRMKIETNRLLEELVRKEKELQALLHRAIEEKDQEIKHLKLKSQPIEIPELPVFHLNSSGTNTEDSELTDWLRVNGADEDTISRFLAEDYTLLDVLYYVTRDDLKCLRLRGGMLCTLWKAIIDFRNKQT
Nature of the assay: Binding affinity to human recombinant MAP3K5 expressed in Escherichia coli assessed as thermal shift by differential scanning fluorimetry. In short, it runs like this: as §1

For assay [7], the target named is T4, Dual specificity mitogen-activated protein kinase kinase 6 (Homo sapiens) (UniProt P52564).
T4 sequence (whole entry): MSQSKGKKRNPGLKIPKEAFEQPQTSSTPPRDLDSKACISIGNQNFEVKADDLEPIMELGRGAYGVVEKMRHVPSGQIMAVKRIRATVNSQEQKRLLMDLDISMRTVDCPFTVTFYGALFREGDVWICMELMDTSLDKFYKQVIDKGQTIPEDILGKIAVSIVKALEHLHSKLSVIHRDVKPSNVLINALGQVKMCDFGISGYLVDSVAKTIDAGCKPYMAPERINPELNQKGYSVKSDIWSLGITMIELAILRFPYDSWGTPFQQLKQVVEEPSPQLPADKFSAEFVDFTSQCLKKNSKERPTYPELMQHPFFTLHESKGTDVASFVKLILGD
Kind of assay: Binding affinity to human recombinant MAP2K6 expressed in Escherichia coli assessed as thermal shift by differential scanning fluorimetry. In short, it runs like this:
as §1

In assay [8] the target is STE20-like serine/threonine-protein kinase (Homo sapiens) (UniProt Q9H2G2). Nature of the assay: Binding affinity to human recombinant SLK expressed in Escherichia coli assessed as thermal shift by differential scanning fluorimetry. A digest of the protocol: as §1
STE20-like serine/threonine-protein kinase (Homo sapiens), sequence (Q9H2G2 whole entry, looked up): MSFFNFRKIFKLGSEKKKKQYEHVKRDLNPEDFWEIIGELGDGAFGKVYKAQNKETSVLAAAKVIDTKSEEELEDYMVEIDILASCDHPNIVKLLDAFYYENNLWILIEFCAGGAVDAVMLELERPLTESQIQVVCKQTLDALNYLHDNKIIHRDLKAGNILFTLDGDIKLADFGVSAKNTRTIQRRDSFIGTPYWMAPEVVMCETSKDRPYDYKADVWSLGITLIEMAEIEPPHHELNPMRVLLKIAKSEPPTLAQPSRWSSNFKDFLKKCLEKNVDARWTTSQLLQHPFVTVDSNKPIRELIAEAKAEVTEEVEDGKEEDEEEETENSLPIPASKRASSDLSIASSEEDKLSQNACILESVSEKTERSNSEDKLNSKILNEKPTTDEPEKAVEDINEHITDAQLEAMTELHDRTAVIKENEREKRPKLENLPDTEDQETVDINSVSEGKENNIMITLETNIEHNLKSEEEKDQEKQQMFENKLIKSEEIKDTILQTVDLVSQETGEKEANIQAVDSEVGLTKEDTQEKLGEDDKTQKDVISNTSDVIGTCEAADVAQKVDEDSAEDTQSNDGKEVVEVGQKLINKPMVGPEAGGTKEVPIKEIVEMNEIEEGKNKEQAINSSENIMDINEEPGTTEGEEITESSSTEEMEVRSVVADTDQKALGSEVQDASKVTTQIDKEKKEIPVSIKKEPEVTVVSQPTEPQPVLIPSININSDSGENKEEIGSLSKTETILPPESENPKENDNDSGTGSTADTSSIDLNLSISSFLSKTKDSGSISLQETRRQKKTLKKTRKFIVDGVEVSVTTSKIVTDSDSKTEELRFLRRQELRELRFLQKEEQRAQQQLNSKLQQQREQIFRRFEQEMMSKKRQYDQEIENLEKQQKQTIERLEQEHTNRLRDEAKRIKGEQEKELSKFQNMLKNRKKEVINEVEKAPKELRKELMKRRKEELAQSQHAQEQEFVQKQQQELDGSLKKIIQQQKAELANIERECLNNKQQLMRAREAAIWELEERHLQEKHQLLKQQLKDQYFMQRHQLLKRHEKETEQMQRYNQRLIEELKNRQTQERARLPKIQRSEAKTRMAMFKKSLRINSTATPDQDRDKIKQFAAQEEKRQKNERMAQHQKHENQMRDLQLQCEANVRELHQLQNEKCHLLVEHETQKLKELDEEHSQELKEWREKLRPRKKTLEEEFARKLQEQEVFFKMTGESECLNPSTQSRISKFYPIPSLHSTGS
Assay [9] concerns the target Tyrosine-protein kinase Fes/Fps (Homo sapiens) (UniProt P07332). Kind of assay: Binding affinity to human recombinant FES expressed in Escherichia coli assessed as thermal shift by differential scanning fluorimetry. In short, it runs like this: as §1

SMILES strings stand for the structures. Some results are limits rather than exact numbers.

Serine/threonine-protein kinase pim-2 (Homo sapiens), sequence (Q9P1W9 whole entry, looked up, the tested form may be a part): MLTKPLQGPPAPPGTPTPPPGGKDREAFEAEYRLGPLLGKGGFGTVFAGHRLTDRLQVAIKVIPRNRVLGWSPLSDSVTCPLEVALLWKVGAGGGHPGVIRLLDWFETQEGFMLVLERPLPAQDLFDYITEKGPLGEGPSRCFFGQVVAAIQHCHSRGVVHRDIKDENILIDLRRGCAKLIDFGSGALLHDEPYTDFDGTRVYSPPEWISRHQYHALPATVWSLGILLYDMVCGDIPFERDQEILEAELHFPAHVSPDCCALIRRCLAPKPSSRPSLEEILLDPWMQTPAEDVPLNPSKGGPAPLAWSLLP
Mitogen-activated protein kinase 6 (Homo sapiens), sequence (Q16659 whole entry): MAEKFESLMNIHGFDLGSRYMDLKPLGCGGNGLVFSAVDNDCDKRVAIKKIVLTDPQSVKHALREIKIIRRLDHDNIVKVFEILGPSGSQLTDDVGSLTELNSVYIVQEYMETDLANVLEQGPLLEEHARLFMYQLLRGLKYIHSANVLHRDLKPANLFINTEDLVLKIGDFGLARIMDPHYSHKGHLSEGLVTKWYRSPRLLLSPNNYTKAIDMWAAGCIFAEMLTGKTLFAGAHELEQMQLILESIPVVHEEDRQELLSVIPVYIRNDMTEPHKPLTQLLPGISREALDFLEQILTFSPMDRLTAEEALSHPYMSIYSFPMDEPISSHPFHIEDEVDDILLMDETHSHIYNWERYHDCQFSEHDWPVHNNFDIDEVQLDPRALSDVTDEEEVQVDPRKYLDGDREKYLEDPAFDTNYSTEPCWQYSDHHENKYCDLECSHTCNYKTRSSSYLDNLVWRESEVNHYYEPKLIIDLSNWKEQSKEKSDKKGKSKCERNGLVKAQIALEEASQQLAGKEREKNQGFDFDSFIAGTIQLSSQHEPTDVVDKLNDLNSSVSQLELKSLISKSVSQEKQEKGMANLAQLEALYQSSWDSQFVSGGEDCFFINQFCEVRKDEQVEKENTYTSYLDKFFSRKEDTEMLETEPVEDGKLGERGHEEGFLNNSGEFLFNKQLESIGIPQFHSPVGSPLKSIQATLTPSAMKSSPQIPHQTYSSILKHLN
Tyrosine-protein kinase Fes/Fps (Homo sapiens), sequence (P07332 whole entry): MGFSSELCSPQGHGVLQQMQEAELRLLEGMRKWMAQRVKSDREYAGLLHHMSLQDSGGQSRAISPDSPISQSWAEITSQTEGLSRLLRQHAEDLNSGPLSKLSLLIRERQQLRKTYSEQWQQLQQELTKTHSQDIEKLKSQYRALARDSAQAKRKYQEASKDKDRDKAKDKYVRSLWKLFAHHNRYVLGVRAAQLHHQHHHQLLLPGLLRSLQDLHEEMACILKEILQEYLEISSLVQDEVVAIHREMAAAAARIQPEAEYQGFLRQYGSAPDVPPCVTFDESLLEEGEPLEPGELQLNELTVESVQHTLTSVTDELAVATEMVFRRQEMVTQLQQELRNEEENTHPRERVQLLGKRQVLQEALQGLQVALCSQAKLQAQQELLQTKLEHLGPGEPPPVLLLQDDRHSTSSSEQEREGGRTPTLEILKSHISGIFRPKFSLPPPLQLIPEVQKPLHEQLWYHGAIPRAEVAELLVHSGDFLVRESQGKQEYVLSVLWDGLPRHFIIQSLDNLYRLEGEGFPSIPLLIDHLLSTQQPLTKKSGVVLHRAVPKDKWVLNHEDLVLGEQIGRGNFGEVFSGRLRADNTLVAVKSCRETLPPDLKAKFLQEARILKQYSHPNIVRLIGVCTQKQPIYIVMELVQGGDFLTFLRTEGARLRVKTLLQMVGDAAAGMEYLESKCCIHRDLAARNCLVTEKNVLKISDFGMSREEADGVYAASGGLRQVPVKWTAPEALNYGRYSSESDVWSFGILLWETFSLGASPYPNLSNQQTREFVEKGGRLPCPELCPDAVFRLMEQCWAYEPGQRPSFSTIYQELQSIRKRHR
Serine/threonine-protein kinase PAK 6 (Homo sapiens), sequence (Q9NQU5 whole entry, looked up): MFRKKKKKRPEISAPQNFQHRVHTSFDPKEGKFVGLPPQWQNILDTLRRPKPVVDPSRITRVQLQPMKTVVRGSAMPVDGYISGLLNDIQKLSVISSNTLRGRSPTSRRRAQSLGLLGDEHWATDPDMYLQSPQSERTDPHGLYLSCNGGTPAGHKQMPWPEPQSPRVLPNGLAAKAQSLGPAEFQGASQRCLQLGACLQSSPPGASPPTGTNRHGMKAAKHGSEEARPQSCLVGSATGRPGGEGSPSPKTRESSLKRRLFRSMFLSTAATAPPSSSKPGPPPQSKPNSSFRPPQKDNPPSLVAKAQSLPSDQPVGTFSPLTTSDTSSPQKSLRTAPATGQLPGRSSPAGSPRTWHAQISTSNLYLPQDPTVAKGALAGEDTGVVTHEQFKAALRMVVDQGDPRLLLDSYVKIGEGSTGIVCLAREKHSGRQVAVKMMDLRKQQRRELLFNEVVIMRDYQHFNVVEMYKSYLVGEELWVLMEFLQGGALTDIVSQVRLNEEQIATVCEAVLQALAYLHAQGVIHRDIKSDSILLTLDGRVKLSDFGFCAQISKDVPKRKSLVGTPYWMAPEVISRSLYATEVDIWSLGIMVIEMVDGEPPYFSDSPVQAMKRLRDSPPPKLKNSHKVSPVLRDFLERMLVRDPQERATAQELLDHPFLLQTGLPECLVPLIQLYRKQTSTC

Broadly, the Tm is the temperature at which the thermal transition is half complete. On to `COc1cc2c(c(OC)c1)C(=O)O[C@@H](C)CCCC(=O)[C@@H](C)CC/C=C/2`, for which the Tm in [1], in assay [2], in assay [3], in assay [4], in assay [5] and in assay [6] was below 2 °C each time. In addition, the Tm in assay [7], in [8] and in assay [9] was below 2 °C each time.

As to `COc1cc2c(c(OC)c1)C(=O)O[C@@H](C)CCC[C@@H](O)[C@@H](C)CC/C=C/2`, the Tm in [1], in assay [2], in assay [3], in [4], in assay [5] and in assay [6] was below 2 °C throughout. For the same compound, the Tm in assay [7], in [8] and in assay [9] was below 2 °C each time.

Consider `C[C@H]1CCCC(=O)CCC/C=C/c2cc(O)cc(O)c2C(=O)O1`, for which the Tm is 2.6 °C in assay [1]; below 2 °C in assay [2]; below 2 °C in [3]; below 2 °C in assay [4]; below 2 °C in [5]; below 2 °C in assay [6]. Moreover, the Tm in assay [7] was below 2 °C; in assay [8] it was 4.4 °C; in [9], below 2 °C.

`COC1=C2C[C@@H](C)C[C@H](OC)[C@H](O)[C@@H](C)/C=C(\C)[C@H](OC(N)=O)[C@@H](OC)/C=C\C=C(/C)C(=O)NC(=CC1=O)C2=O`: the Tm in assay [1], in assay [2], in assay [3], in assay [4], in assay [5] and in assay [6] was below 2 °C in each case. The Tm in [7], in assay [8] and in assay [9] was below 2 °C throughout.

On to `C[C@H]1CCCC(=O)[C@@H](C)CC/C=C/c2cc(O)cc(O)c2C(=O)O1`, for which the Tm in assay [1], in [2], in [3], in assay [4], in assay [5] and in [6] was below 2 °C each time. Further, the Tm was below 2 °C in [7], 3.5 °C in assay [8] and below 2 °C in assay [9].

With `COc1cc(O)c2c(c1)/C=C/CC[C@H](C)C(=O)CCC[C@H](C)OC2=O`, the Tm in assay [1], in assay [2], in [3], in assay [4], in assay [5] and in assay [6] was below 2 °C in each case. Moreover, the Tm is below 2 °C in [7], 2.5 °C in [8] and below 2 °C in assay [9].

Turning to `C[C@@H]1C[C@H]2O[C@@H]2/C=C\C=C\C(=O)Cc2c(Cl)c(O)cc(O)c2C(=O)O1` [RADICICOL], the Tm in assay [1], in [2], in [3], in assay [4], in [5] and in assay [6] was below 2 °C throughout. The Tm in assay [7], in [8] and in assay [9] was below 2 °C in each case.
